Assay outcomes from PubChem.
Only some compounds are listed: those with a hit (about 1.3% of all), similar ones and a draw of the others.
RAD54 branch – RAD54 (human) branch migration inhibition; Q92698; RAD54 Holliday junction branch migration, FAM/BHQ fluorescence; inhibition, % at 10.4 µM; hit rate 0.14% among 360,000;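 active = mean normalized replicate activity at least 40 and at least half of replicates scoring 40 or more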;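 also: inhibitors cause a drop in the FAM fluorescence signal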
RAD52 anneal inh – inhibitors of human RAD52 DNA annealing. inhibition, % at 18.7 µM. P43351. recombinant RAD52 DNA annealing, FRET fluorescence. hit rate 0.46% among 360,000;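 active = every replicate showing at least 50% inhibition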
Target sequence (P43351 whole entry, looked up): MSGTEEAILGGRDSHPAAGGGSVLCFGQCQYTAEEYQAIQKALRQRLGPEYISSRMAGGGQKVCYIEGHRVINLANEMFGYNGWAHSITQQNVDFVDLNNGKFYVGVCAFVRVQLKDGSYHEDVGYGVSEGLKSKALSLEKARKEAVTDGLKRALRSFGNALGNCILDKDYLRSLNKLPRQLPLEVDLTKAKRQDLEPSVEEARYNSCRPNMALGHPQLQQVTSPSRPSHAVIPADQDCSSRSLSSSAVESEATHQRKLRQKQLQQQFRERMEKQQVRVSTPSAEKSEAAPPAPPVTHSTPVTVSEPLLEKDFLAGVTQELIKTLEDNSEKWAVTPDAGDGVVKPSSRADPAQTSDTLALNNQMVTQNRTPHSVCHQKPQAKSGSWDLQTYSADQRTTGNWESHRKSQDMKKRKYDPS
FN deposit inh – fibronectin deposition inhibition; AID 743247; inhibition, % at 12.6 µM; AH1F fibroblasts, Alexa488-fibronectin deposition fluorescence, overnight; hit rate 0.086% among 350,000;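 active = mean inhibition across replicates of 30% or more, regardless of how many single replicates reach that level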
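material = AH1F fibroblast monolayer depositing Alexa488-labelled fibronectin into matrix | amount = 10000 AH1F cells/well | buffer or medium = DMEM plus 2% serum, read in PBS | incubation = 1 h cell adhesion before compound, then overnight fibronectin incubation | detection = fluorescence at 485 nm excitation, 525 nm emission | evaluation = percent inhibition as loss of matrix-bound fibronectin fluorescence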
PAX8 inh HTS – inhibitors of PAX8 transcriptional activity in RMG-I cells. RMG-I TPO-luciferase reporter, SteadyGlo, 24 h. inhibition, % at 12.6 µM. hit rate 1.2% among 360,000. AID 652154;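 active = mean replicate inhibition at least 60% with every replicate also reaching 60%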;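 also: luciferase light reporting Pax8 driven TPO promoter activity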
Numbers stand for hits; . = inactive; / = not tested or not shown; ! = a repeat was not active.

SMILES | RAD54 branch | RAD52 anneal inh | FN deposit inh | PAX8 inh HTS
N#Cc1ccc(-c2ccc([C@@H]3[C@@H]4CN(S(=O)(=O)c5ccc(-c6ccccc6)cc5)C[C@H]3N4)cc2)cc1 | / | 79 | . | 75
c1ccc(CN2CCC(N3CCC(N4CCCCCC4)CC3)CC2)cc1 | . | . | / | /
Cc1ccccc1-c1ccc2c(c1)O[C@H](CN(C)C(=O)Nc1ccc(C(F)(F)F)cc1)[C@H](C)CN([C@@H](C)CO)S2(=O)=O | . | . | . | 77
COC(=O)[C@@]12C[C@@H](CC(=O)N3CCN(C(=O)c4ccco4)CC3)C(=O)N(Cc3ccccc3)C1=CCC(C)(C)C2 | / | . | . | 88
C[C@H]1CN([C@@H](C)CO)S(=O)(=O)c2ccc(C#Cc3ccc(F)cc3)cc2O[C@@H]1CN(C)C(=O)NC1CCCCC1 | . | . | . | 91
CN(C)CCOc1ccc(-c2c(-c3ccccc3)sc3ccccc23)cc1 | . | . | . | 80
CC(C)CCCCCCCCCCCCC(=O)NCC(=O)NC1C(C)OC(Nc2ncnc3nc[nH]c23)C(O)C1O (centres undefined) | / | . | . | 106
COc1ccccc1-c1cc2nc(-c3ccccc3)cc(N3CCN(C(=O)c4ccoc4)CC3)n2n1 | . | . | . | 67
COc1cccc(/C=C2\SC(=S)N(CCCC(=O)N3CCCCC3CCO)C2=O)c1 (centres undefined) | . | . | . | 66.6
COc1cccc(-c2ccc([C@@H]3[C@H](C#N)N(C(=O)Cc4ccccc4)[C@H]3CO)cc2)c1 | . | . | . | .
Cn1c(NCc2ccccc2)nc2c1c(=O)n(Cc1ccccc1)c(=O)n2C | . | . | / | /
COCCn1c(=NC(=O)c2ccc(S(=O)(=O)N3CCCc4ccccc43)cc2)sc2cc(S(C)(=O)=O)ccc21 | . | / | . | .
O=[N+]([O-])c1ccc(Sc2nnnn2-c2ccccc2)nc1 | / | . | . | 78
C[C@H](CO)N1C[C@H](C)[C@@H](CN(C)C(=O)c2ccccc2F)Oc2ncc(C#C[C@@H](C)O)cc2C1=O | . | . | / | /
Cc1cccc(OCCCn2c(=O)sc3ccccc32)c1 | . | / | / | /
Cn1cc([N+](=O)[O-])c(C(=O)Nc2cc(Oc3ccccc3)cc([N+](=O)[O-])c2)n1 | / | . | 40 | /
Cc1ccc(-c2ccc([C@H]3[C@@H](CO)N4CCCCN(C(=O)Nc5cccc(F)c5)C[C@H]34)cc2)cc1 | . | . | / | 107.7
Cc1ccc2c(=O)n3c(nc2c1)C(Cc1ccc(O)cc1)NC(=O)c1cc2ccccc2cc1-3 (centres undefined) | . | . | / | .
COc1ccc(NC(=O)Nc2ccc3c(c2)C(=O)N([C@H](C)CO)C[C@@H](C)[C@@H](CN(C)Cc2ccccc2)OCCCC[C@H](C)O3)cc1 | . | 50.9 | . | .
C[C@@H]1CCCCO[C@H](CN(C)C(=O)Nc2ccc(C(F)(F)F)cc2)[C@@H](C)CN([C@@H](C)CO)C(=O)c2cc(NS(=O)(=O)c3ccc(Cl)cc3)ccc2O1 | . | . | / | 92
NS(=O)(=O)c1ccc(Sc2ccccn2)c([N+](=O)[O-])c1 | . | . | . | .
C[C@H]1CN([C@@H](C)CO)C(=O)c2cc(NC(=O)Nc3ccc(F)cc3)ccc2O[C@@H]1CN(C)Cc1ccc(C(F)(F)F)cc1 | . | . | / | .
CCN(CC)c1ccc(/C=N/NC(=O)c2nnn(-c3nonc3N)c2C(C)C)c(O)c1 | . | . | . | 85
C[C@@H]1CCCCO[C@@H](CN(C)C(=O)C2CCCCC2)[C@H](C)CN([C@H](C)CO)C(=O)c2cc(NS(=O)(=O)c3ccc(Cl)cc3)ccc2O1 | . | . | . | 79
COc1cccc(C#Cc2ccc([C@H]3[C@@H](C#N)N(C(=O)c4ccccn4)[C@@H]3CO)cc2)c1 | . | . | . | 76
SMILES | RAD54 branch | RAD52 anneal inh | FN deposit inh | PAX8 inh HTS
Cc1ccccc1-c1ccc(C2[C@@H]3CN(C(=O)Nc4cccc(F)c4)C[C@H]2N3)cc1 (some centres undefined) | / | 72.2! | . | 85.1!
Cc1cccc2c(CC(=O)Nc3ccccc3)noc12 | . | . | . | 64.5
O=C(Nc1cccc(F)c1)N1CCCCN2[C@H](C1)[C@@H](c1ccc(-c3ccncc3)cc1)[C@@H]2CO | . | . | / | .
CC1CCN(CCCNC(=O)c2cc3c(s2)-c2ccccc2OC3)CC1 | . | . | . | .
Cc1ccc(C)c(S(=O)(=O)N2CCN(C(=O)c3ccc(C)s3)CC2)c1 | . | . | . | .
CC(=O)N1CCN(c2ccc(NC(=O)c3ccc([N+](=O)[O-])o3)cc2Cl)CC1 | . | . | . | 101.5
Cc1cccc(Nc2nc(N)nc(CSc3nccc(C)n3)n2)c1 | . | / | . | .
C=C(C(=O)c1ccccc1)C(C)C(=C)C(=O)c1ccccc1 | / | . | . | 97.5
O=c1c2c(nc3nc(COc4ccccc4)[nH]n13)CCC2 | . | / | / | /
Cc1ccc2c(c1)c1c(n2CC(O)Cn2nc(C)c(Br)c2C)CCCC1 (centres undefined) | . | / | . | /
Nc1ccc(C=C2C=Cc3ccccc32)cc1 | . | . | . | .
CCOC(=O)c1c(C)c(C(=O)N2CCN(c3ccc(F)cc3)CC2)c(C)n1C | . | . | / | .
CC(C)N=C(N)N=C(N)Nc1ccc(Cl)cc1 | . | . | . | .
COc1ccc(C2=Nn3c(nnc3C(F)(F)F)SC2)cc1 | . | . | . | .
O=C(Cn1ncc(Cl)c(Cl)c1=O)N1CCOCC1 | / | . | . | .
C[C@@H]1CCCCO[C@@H](CN(C)Cc2ccc(C(F)(F)F)cc2)[C@@H](C)CN([C@@H](C)CO)C(=O)c2cc(NS(=O)(=O)c3ccccc3)ccc2O1 | . | . | . | 94
Cc1ccccc1-c1ccc2c(c1)O[C@H](CN(C)C(=O)Nc1ccc(C(F)(F)F)cc1)[C@@H](C)CN([C@H](C)CO)S2(=O)=O | . | . | . | 77
COc1ccc(-n2c(C)cc3cc(OC(C)=O)ccc32)cc1 | . | . | . | .
O=C1c2ccccc2C(=O)N1CC(O)CNc1ccc(Br)cc1 (centres undefined) | . | . | . | 81.7
Cc1ccccc1N=C1N=C(N)c2ccccc21 | . | . | . | 137.7
COc1ccc(NC(=O)N2CC(=O)N3[C@H](C2)[C@@H](c2ccc(/C=C/c4ccccc4)cc2)[C@@H]3CO)cc1 | / | . | / | .
Cc1ccccc1N1C(=O)C2ON(c3ccccc3)C(c3cccnc3)C2C1=O (centres undefined) | . | / | . | .
COc1cc(/C=C(\NC(C)=O)C(=O)NC(C)(C)CC(C)(C)C)ccc1OC(C)=O | / | . | . | .
COc1ccc(CN(C)C[C@H]2Oc3ccc(NC(=O)Nc4ccc(C(F)(F)F)cc4)cc3C(=O)N([C@@H](C)CO)C[C@@H]2C)cc1 | . | . | . | /
COc1cccc(-c2ccc([C@H]3[C@@H](CO)N(C(=O)Cc4ccccc4)[C@H]3C#N)cc2)c1 | . | . | . | 91
CCN(CC)S(=O)(=O)c1cccc(-c2nnc(SCC(=O)NC3CCCCCC3)n2N)c1 | . | / | . | .
